Measurements as given in ChEMBL document CHEMBL1132358, “Virtual combinatorial syntheses and computational screening of new potential anti-herpes compounds” (J Med Chem, 1999).

Each compound was assayed on Vero (assay: Anti-Herpes simplex virus type-1 activity in vero cells using plaque inhibition assay). Details: Chlorocebus sabaeus, Vero.
Format: functional, cell-based, Chlorocebus sabaeus
How it was run: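 Plaque-reduction assay with HSV-1 McIntyre strain (titrated suspension) on confluent Vero monolayers. Cells infected with 100 PFU in MEM and adsorbed 2 h at 37 °C. Inoculum then replaced with MEM containing 0.2% γ-globulin plus serial concentrations of compound. Untreated infected wells served as CPE controls; CPE completed 1–2 days post-infection. Result given as IC50.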

Compound	IC50
O=C(O)C1=C(C(=O)Oc2ccc(F)c(F)c2F)CCC1	1800 nM
Cc1noc(C)c1[N+](=O)[O-]	900 nM
O=C(O)C1=C(C(=O)Nc2ccc(F)c(F)c2F)CCC1	900 nM
O=C(O)C1=C(C(=O)Nc2c(F)cccc2F)CCC1	900 nM
O=C1NC(=O)C([N+](=O)[O-])C(=O)N1	1700 nM
O=C(O)C1=C(C(=O)Oc2ccc(F)cc2F)CCC1	1400 nM
O=C(O)C1=C(C(=O)Nc2cccc(F)c2F)CCC1	900 nM
Cc1cc(=O)oc2cc(OCC(=O)O)ccc12	70 nM
O=C(O)c1n[nH]nc1C(=O)O	5000 nM
O=C(CN1CCNCC1)N1CCCC1	600 nM
Cc1cn([C@@H]2O[C@H](CO)[C@@H](O)[C@H]2O)c(=O)nc1N	60 nM
Nc1nc(N)c2nc(CO)cnc2n1	160 nM
O=C(O)CCCCC(=O)O [ADIPIC ACID]	400 nM
Nc1ncnc2c1ncn2[C@@H]1O[C@H](CO)C[C@H]1O [CORDYCEPIN]	500 nM
O=c1ccn([C@H]2C[C@H](O)[C@@H](CO)O2)c(=O)[nH]1 [DEOXYURIDINE]	2200 nM
Cc1cn([C@H]2C[C@H](O)[C@@H](CO)O2)c(=O)[nH]c1=O [DOXRIBTIMINE]	400 nM
O=c1[nH]cnc2c1ncn2[C@@H]1O[C@H](CO)[C@@H](O)[C@H]1O [INOSINE]	230 nM
OC[C@H]1O[C@@H](n2cnc3cncnc32)[C@H](O)[C@@H]1O [NEBULARINE]	600 nM
O=C1CN(/N=C/c2ccc([N+](=O)[O-])o2)C(=O)N1 [NITROFURANTOIN]	900 nM
O=C(O)CCC(=O)O [SUCCINIC ACID]	1300 nM

Same assay, conditions: vero

Compound	IC50
Cc1cn([C@H]2C[C@H](O)[C@@H](CO)O2)c(=O)[nH]c1=O [DOXRIBTIMINE]	300 nM
